Test [1] has as its system DNA. In words: Induction of unwinding effect of Escherichia coli relaxed pBR322 DNA at 1 to 9 uM preincubated with DNA for 10 mins followed by excess calf thymus TOP1 addition and measured after 30 mins by agarose gel electrophoresis. The format is nucleic-acid assay. A digest of the protocol:
(§1)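 Compound (1, 3, 9 µM) preincubated with pBR322 DNA, supercoiled or relaxed, at room temperature for 10 min. Excess TOP1 then added and incubated 30 min at 37 C. Stopped with SDS/proteinase K. Ethidium bromide (0.3-1.2 mg/L) as positive control. Run on 0.8% agarose in TBE at 4.6 V/cm for 1.5 h, stained with gel red, UV visualized.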

Another test deals with CCRF-CEM. Description: Cytotoxicity against human CCRF-CEM cells assessed as growth inhibition after 72 hrs by MTT assay. The class given is functional. In a few lines:
(§2)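 Five-dose MTT growth assay, compounds predissolved in DMSO, 72 h exposure at 37 C. Cells kept in RPMI-1640 or DMEM, 37 C, 5% CO2, passage 3-6. MTT (1 mg/mL in PBS) added for 4 h, formazan dissolved in DMSO, OD 570 nm. GI50 (50% growth inhibition) by nonlinear regression. Means ± SD, at least three repeats.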

The subject of a further test is HCT-116. In words: Cytotoxicity against human HCT116 cells assessed as growth inhibition after 72 hrs by MTT assay. The class given is functional. Particulars: HCT-116, 72 h. A digest of the protocol:
as §2

A further test deals with DU-145. Description: Cytotoxicity against human DU145 cells assessed as growth inhibition after 72 hrs by MTT assay. The format is functional. Particulars: DU-145, 72 h. In a few lines:
as §2

In a further test the test system is Huh-7. In words: Cytotoxicity against human HuH7 cells assessed as growth inhibition after 72 hrs by MTT assay. The format is functional. Particulars: Huh-7, 72 h. A digest of the protocol: as §2
Test [2] concerns DNA. Description: Induction of unwinding effect of Escherichia coli supercoiled pBR322 DNA at 1 to 9 uM preincubated with DNA for 10 mins followed by excess calf thymus TOP1 addition and measured after 30 mins by agarose gel electrophoresis. The format is nucleic-acid assay. A digest of the protocol:
as §1

For test [3], the target named is T1, Topoisomerase I (Bos taurus) (UniProt Q2HPH0).
T1 sequence (whole entry): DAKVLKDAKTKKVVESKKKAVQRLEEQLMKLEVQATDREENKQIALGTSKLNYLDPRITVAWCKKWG
Description: Inhibition of calf thymus TOP1-mediated relaxation of supercoiled pBR322 DNA at 25 uM after 30 mins by agarose gel electrophoresis relative to camptothecin. A digest of the protocol: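 0.5 µg supercoiled pBR322 in buffer (10 mM Tris-HCl pH 7.5, 50 mM KCl, 5 mM MgCl2, BSA, DTT) with 1 unit calf thymus TOP1, with or without compound (0.2-125 µM), 30 min at 37 C. Run on 0.8% agarose/TBE at 4.6 V/cm for 1.5 h, gel red stained. Activity graded in bands (e.g. +++ 81-120%). At least two independent repeats.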

A further test relates to A549. In words: Cytotoxicity against human A549 cells assessed as growth inhibition after 72 hrs by MTT assay. The class given is functional. Particulars: A549, 72 h. In a few lines: as §2

Active and inactive are the calls of the source. The rule behind the calls is not given here. Some results are limits rather than exact numbers.

For the compound `CCOC(=O)c1c2c(n3ccc(NC(=O)CCN4CCOCC4)cc13)C(=O)c1ncccc1C2=O`, the outcome with DNA [1] and with DNA [2] was inactive. Also, the GI50 with CCRF-CEM was 600 nM; with HCT-116 it was 300 nM; in the test on DU-145, 16400 nM; with Huh-7 it was 340 nM; in the test on A549 it was 9680 nM. The inhibition in test [3] lay within 81 to 120%.

As for `O=C1c2cccnc2C(=O)c2c1c(C(=O)OCCCN1CCCC1)c1c(F)cccn21`, the GI50 with CCRF-CEM stood at 510 nM; in the test with HCT-116, 29 nM; in the test on DU-145, 92 nM; in the test with Huh-7, 110 nM; with A549, 80 nM. In addition, the inhibition in test [3] lay in the range of 41 to 80%.

For the compound `O=C1c2cccnc2C(=O)c2c1c(C(=O)OCCCN1CCCC1)c1c(Cl)cccn21`, the GI50 in the test on CCRF-CEM was determined as 85300 nM; in the test with HCT-116, 38200 nM; in the test on DU-145, 8320 nM; in the test on Huh-7, 12200 nM; in the test on A549, 24500 nM. Further, the inhibition in test [3] was below 40%.

Take `O=C1c2cnncc2C(=O)c2c1c(C(=O)OCCN1CCOCC1)c1ccccn21`: the result in the test with DNA [1] and with DNA [2] was inactive. Besides, the GI50 was 1350 nM in the test with CCRF-CEM; 3430 nM with HCT-116; 1220 nM in the test on DU-145; 2920 nM in the test on Huh-7; 860 nM in the test with A549. In test [3], the inhibition lay in the range of 81 to 120%.

As for `CCOC(=O)c1c2c(n3ccccc13)C(=O)c1ncccc1C2=O`, the result in the test on DNA [1] and with DNA [2] was inactive. Also, the GI50 turned out to be 680 nM in the test on CCRF-CEM; 330 nM in the test on HCT-116; 93 nM with DU-145; 850 nM in the test with Huh-7; 160 nM with A549. Also, in test [3], the inhibition was 81 to 120%.

For the compound `CCOC(=O)c1c2c(n3ccc(NC(=O)CCN(C)C)cc13)C(=O)c1ncccc1C2=O`, the GI50 came to 290 nM in the test on CCRF-CEM; 1750 nM with HCT-116; 2270 nM in the test on DU-145; 1650 nM in the test on Huh-7; 19600 nM in the test on A549. Further, in test [3], the inhibition fell in the range of 41 to 80%.

Consider `O=C1c2cccnc2C(=O)c2c1c(C(=O)OCCCN1CCCCC1)c1c(Cl)cccn21`, for which the GI50 was 5350 nM in the test on CCRF-CEM; 5150 nM with HCT-116; 1730 nM in the test on DU-145; 1320 nM in the test on Huh-7; 890 nM with A549. Further, in test [3], the inhibition lay in the range of 41 to 80%.

On to `CN1CCN(CCCOC(=O)c2c3c(n4cccc(F)c24)C(=O)c2ncccc2C3=O)CC1`, for which the GI50 in the test on CCRF-CEM came to 320 nM; in the test with HCT-116, 44 nM; in the test on DU-145, 73 nM; in the test with Huh-7, 42 nM; in the test with A549, 21 nM. The inhibition in test [3] lay within 41 to 80%.

`CN(C)CCCOC(=O)c1c2c(n3cccc(F)c13)C(=O)c1ncccc1C2=O`: the result in the test on DNA [1] and with DNA [2] was Active. In addition, the GI50 came out at 370 nM in the test with CCRF-CEM; 66 nM in the test on HCT-116; 25 nM in the test with DU-145; 80 nM in the test on Huh-7; 18 nM in the test with A549. The inhibition in test [3] was in the range of 81 to 120%.

As to `O=C1c2nccnc2C(=O)c2c1c(C(=O)OCCN1CCOCC1)c1ccccn21`, the 50% growth inhibitory concentration (GI50) in the test with CCRF-CEM came out at 1610 nM; with HCT-116, 13200 nM; in the test on DU-145, 2550 nM; in the test on Huh-7 it was 7330 nM; with A549 it was 8520 nM. Also, in test [3], the inhibition lay in the range of 41 to 80%.

As to `O=C1c2cccnc2C(=O)c2c1c(C(=O)OCCCN1CCOCC1)c1c(F)cccn21`, the GI50 with CCRF-CEM is 490 nM; in the test with HCT-116, 38 nM; in the test on DU-145, 250 nM; with Huh-7, 130 nM; with A549, 230 nM. Also, the inhibition in test [3] is below 40%.

As to `O=C1c2ncccc2C(=O)c2c1c(C(=O)OCCN1CCOCC1)c1ccccn21`, the result in the test with DNA [1] and in the test on DNA [2] was inactive. The concentration for 50% growth inhibition (GI50) in the test with CCRF-CEM came out at 70500 nM; in the test with HCT-116, 11100 nM; in the test on DU-145 it was 1200 nM; in the test on Huh-7 it was 14200 nM; with A549, 4520 nM. In addition, the inhibition in test [3] is above 121%.

Consider `O=C1c2cccnc2C(=O)c2c1c(C(=O)OCCN1CCOCC1)c1c(F)cccn21`, for which the concentration for 50% growth inhibition (GI50) in the test with CCRF-CEM turned out to be 1100 nM; in the test on HCT-116 it was 110 nM; in the test on DU-145 it was 230 nM; in the test with Huh-7, 570 nM; in the test with A549, 130 nM. Moreover, the inhibition in test [3] was below 40%.

Turning to `CCOC(=O)c1c2c(n3ccc(NC(=O)CCN4CCCCC4)cc13)C(=O)c1ncccc1C2=O`, the result with DNA [1] and with DNA [2] was inactive. Further, the concentration for 50% growth inhibition (GI50) in the test with CCRF-CEM worked out at 110 nM; with HCT-116 it was 1430 nM; in the test with DU-145 it was 3120 nM; in the test with Huh-7 it was 1150 nM; in the test with A549 it was 2650 nM. Also, the inhibition in test [3] is 81 to 120%.

For `CN1CCN(CCOC(=O)c2c3c(n4cccc(F)c24)C(=O)c2ncccc2C3=O)CC1`, the GI50 in the test with CCRF-CEM was 450 nM; in the test on HCT-116 it was 44 nM; in the test on DU-145, 29 nM; in the test with Huh-7, 110 nM; in the test on A549, 52 nM. Besides, the inhibition in test [3] was 41 to 80%.

Take `O=C1c2cccnc2C(=O)c2c1c(C(=O)OCCCN1CCOCC1)c1c(Cl)cccn21`: the GI50 was found to be 68600 nM in the test on CCRF-CEM; 19100 nM with HCT-116; 29100 nM with DU-145; 28400 nM in the test on Huh-7; 37500 nM in the test with A549. In addition, in test [3], the inhibition was below 40%.

On to `O=C1c2cccnc2C(=O)c2c1c(C(=O)OCCN1CCCCC1)c1c(Cl)cccn21`, for which the outcome in the test on DNA [1] and with DNA [2] was Active. The GI50 was found to be 390 nM in the test on CCRF-CEM; 310 nM with HCT-116; 2520 nM in the test on DU-145; 170 nM in the test on Huh-7; 120 nM in the test with A549. For the same compound, in test [3], the inhibition was above 121%.

For the compound `O=C1c2cccnc2C(=O)c2c1c(C(=O)OCCN1CCOCC1)c1c(Cl)cccn21`, the GI50 in the test with CCRF-CEM worked out at 61300 nM; with HCT-116 it was 28600 nM; in the test with DU-145 it was 29500 nM; with Huh-7, 30300 nM; in the test on A549, 48600 nM. For the same compound, the inhibition in test [3] was in the range of 41 to 80%.

In the case of `CCOC(=O)c1c2c(n3ccc(NC(=O)CCN4CCCC4)cc13)C(=O)c1ncccc1C2=O`, the GI50 in the test on CCRF-CEM came out at 540 nM; with HCT-116, 1900 nM; with DU-145, 700 nM; with Huh-7, 1800 nM; in the test with A549, 29300 nM. Also, in test [3], the inhibition lay in the range of 41 to 80%.

Take `O=C1c2cccnc2C(=O)c2c1c(C(=O)OCCN1CCCC1)c1c(Cl)cccn21`: the GI50 with CCRF-CEM came out at 48200 nM; in the test with HCT-116, 10200 nM; in the test on DU-145 it was 1580 nM; with Huh-7, 2250 nM; in the test on A549, 5390 nM. The inhibition in test [3] is below 40%.

Turning to `CN(C)CCOC(=O)c1c2c(n3cccc(F)c13)C(=O)c1ncccc1C2=O`, the concentration for 50% growth inhibition (GI50) came to 1090 nM in the test with CCRF-CEM; 92 nM in the test with HCT-116; 690 nM in the test with DU-145; 310 nM in the test on Huh-7; 27200 nM in the test on A549. Also, the inhibition in test [3] lay in the range of 41 to 80%.

(Values after ChEMBL document CHEMBL4152240, “Synthesis, cytotoxicity and structure-activity relationship of indolizinoquinolinedione derivatives as DNA topoisomerase IB catalytic inhibitors” (2018).)
